Source: PubChem BioAssay
The list is not random: actives were taken first. Their share in the collection is about 2.6%.
SENP8 block-1: inhibitors of human SENP8 protease; Q96LD8; recombinant SENP8, Nedd8 substrate fluorescence; inhibition, % at 20 µM; 360,000 compounds, 0.64% hits; AID 602440; in the data active means inhibition mostly above about 40%, no sharp cut-off; inactive means mostly below about 27%
Target sequence (Q96LD8 whole entry, looked up): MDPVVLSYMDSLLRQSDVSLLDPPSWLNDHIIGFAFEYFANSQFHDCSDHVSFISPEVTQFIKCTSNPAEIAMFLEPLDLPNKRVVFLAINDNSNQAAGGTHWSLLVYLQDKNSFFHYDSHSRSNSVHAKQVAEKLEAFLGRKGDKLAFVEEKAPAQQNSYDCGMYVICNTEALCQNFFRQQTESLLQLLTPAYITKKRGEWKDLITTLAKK
SENP8 block-2: SENP8 protease inhibition. Q96LD8. purified SENP8, Z-RLRGG-aminoluciferin cleavage, luminescence. inhibition, % at 10 µM. 330,000 compounds, 1.2% hits. AID 2540; in the data active means inhibition above about 50%
SENP1 FRET inh: SENP1 (human) catalytic domain inhibition. Q9P0U3. recombinant SENP1 catalytic domain, CyPet-SUMO1-YPet FRET cleavage. inhibition, % at 10 µM. 360,000 compounds, 0.21% hits. AID 624204;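 active means inhibition at least 30% at 10 µM, raw YFP signal under a set limit, fluorescence ratio 0.5 to 1.5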
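Material: hSENP1 catalytic domain, recombinant; medium: Tris pH 8 with BME, BSA, NP40 and catalase; compound: single concentration of 10 µM compound, 0.5% DMSO final; technique: FRET read of cyan and yellow fluorescence; timing: 50 min enzyme reaction, room temperature, light-protected; reagent: SFCypet-SUMO1-SFYpet substrate at 25 nM; control set: no-enzyme low, enzyme-DMSO high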
Platelet DG rel: modulates dense granule release in human platelets. 300,000 compounds, 0.22% hits. AID 1663. human platelet-rich plasma, SFLLRN dense granule ATP release, luminescence. inhibition, %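 (compounds screened at 7.5 µM in platelet-rich plasma)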;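 active means mean replicate score, as percent of positive control, at or above 50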
SENP7 inh: SENP7 protease inhibition | 330,000 compounds, 1.5% hits | recombinant SENP7, Z-RLRGG-aminoluciferin luminescence, 40 min | inhibition, % at 5 µM | Q9BQF6;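 active means inhibition above about 50% at the single test dose, limit read from the data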
Target sequence (Q9BQF6 706-1050 limits assumed): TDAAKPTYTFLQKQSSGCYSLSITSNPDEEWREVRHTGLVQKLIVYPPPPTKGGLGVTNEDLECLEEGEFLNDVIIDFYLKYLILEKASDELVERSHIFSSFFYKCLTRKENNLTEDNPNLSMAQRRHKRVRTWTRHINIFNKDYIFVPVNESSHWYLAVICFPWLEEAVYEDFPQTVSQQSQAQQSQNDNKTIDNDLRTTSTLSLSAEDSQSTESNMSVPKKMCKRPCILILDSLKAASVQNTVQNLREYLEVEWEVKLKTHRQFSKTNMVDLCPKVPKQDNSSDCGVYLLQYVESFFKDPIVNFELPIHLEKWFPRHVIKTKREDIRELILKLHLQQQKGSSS
SENP6 inh: SENP6 protease inhibition | Q9GZR1 | Recombinant SENP6 catalytic domain, aminoluciferin luminescence | inhibition, % at 10 µM | 330,000 compounds, 1.8% hits | AID 2599;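 active means inhibition above about 50% at the single tested dose, limit read from the data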
SENP8 conf: human SENP8 inhibition, confirmed; inhibition, % at 12.5 µM; Recombinant SENP8, Z-RLRGG-aminoluciferin luminescence, 60 min; 6,200 compounds, 40% hits; shares compounds with SENP7 inh;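 active means mean inhibition across replicates above about 50%, limit read from the data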
SENP6 confirm: human SENP6 inhibition, confirmed; inhibition, % at 12.5 µM; recombinant SENP6, Z-RLRGG-aminoluciferin luminescence; 6,200 compounds, 58% hits; shares compounds with SENP7 inh; AID 488915
SENP7 conf: confirmation of human SENP7 protease inhibitors; 6,200 compounds, 69% hits; AID 488917; recombinant SENP7, Z-RLRGG-aminoluciferin luminescence, 40 min; inhibition, % at 12.5 µM; shares compounds with SENP7 inh
Casp3 select: inhibits human caspase-3 in SENP selectivity test; shares compounds with SENP7 inh; purified caspase-3, Z-DEVD-aminoluciferin luminescence, 60 min; AID 488918; 6,200 compounds, 60% hits; inhibition, % at 12.5 µM;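 active means mean inhibition above about 50%, limit read from the data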
SENP luc ctr: counter-screen for SENP inhibitors: luminescence interference; shares compounds with SENP7 inh; Pre-incubated SENP8/Z-RLRGG-aminoluciferin, luciferase luminescence interference; inhibition, % at 12.5 µM; 6,200 compounds, 39% hits;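 active means mean inhibition above about 50% when retested at one dose, limit read from the data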
A number is an active result.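 How the source made its calls, unless noted: active means mean inhibition above about 50% in the one-dose retest (limit read from the data); inactive means the rest.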

Screening CCCCn1c(NC(=O)c2ccco2)c(C(=O)OCC)c2nc3ccccc3nc21 returned SENP8 block-1 inactive, SENP8 block-2 62.2, SENP1 FRET inh inactive, Platelet DG rel inactive, SENP7 inh inactive, SENP6 inh 83.8, SENP8 conf 75.3, SENP6 confirm 89.1, SENP7 conf 71.1, Casp3 select inactive and SENP luc ctr inactive.
For Cc1cc(N=Nc2ccccc2C)ccc1N the results were SENP8 block-1 55.3, SENP8 block-2 76.4, SENP1 FRET inh inactive, Platelet DG rel inactive, SENP7 inh 86.1, SENP6 inh 90.0, SENP8 conf 81.1, SENP6 confirm 81.8, SENP7 conf 95.9, Casp3 select inactive and SENP luc ctr 85.5.
`COc1cc(C(c2c(C)[nH]n(-c3ccccc3)c2=O)c2c(C)[nH]n(-c3ccccc3)c2=O)cc(OC)c1OC` gave SENP8 block-1 80.5, SENP8 block-2 inactive, SENP1 FRET inh inactive, Platelet DG rel inactive, SENP7 inh 64.4, SENP6 inh 58.5, SENP8 conf inactive, SENP6 confirm inactive, SENP7 conf inactive, Casp3 select inactive and SENP luc ctr inactive.
Screening C[C@]12CCC(=O)C=C1CC[C@@H]1C2CC[C@]2(C)C(=O)CCC12 (stereo not given in full) returned SENP8 block-1 inactive, SENP8 block-2 inactive, SENP1 FRET inh inactive, Platelet DG rel inactive, SENP7 inh inactive and SENP6 inh inactive.
For CC(C)OCCCNC(=O)c1c(N)n(CC2CCCO2)c2nc3ccccc3nc12 (stereo not given) the results were SENP8 block-1 inactive, SENP8 block-2 91.7, SENP1 FRET inh inactive, Platelet DG rel inactive, SENP7 inh 66.0, SENP6 inh 94.3, SENP8 conf inactive, SENP6 confirm inactive, SENP7 conf inactive, Casp3 select inactive and SENP luc ctr inactive.
For CCn1nc(/C=C/c2ccccc2)nc2c(=O)n(C)c(=O)nc1-2 the results were SENP8 block-1 72.8, SENP8 block-2 96.2, SENP1 FRET inh inactive, Platelet DG rel inactive, SENP7 inh 96.2 and SENP6 inh 88.8.
Screening CC[n+]1c(-c2ccccc2)c2cc(N)ccc2c2ccc(N)cc21 returned SENP8 block-1 96.9 and SENP1 FRET inh inactive.
Screening O=[N+]([O-])c1ccc(N2CCNCC2)c2ncccc12 returned Platelet DG rel inactive.
For CN1C(=O)CC(c2ccccc2)Nc2ccccc21 (stereo not given) the results were SENP8 block-1 inactive, SENP8 block-2 inactive, SENP1 FRET inh inactive, Platelet DG rel inactive, SENP7 inh inactive and SENP6 inh inactive.
For Nc1c(C(=O)NCc2ccco2)c2nc3ccccc3nc2n1Cc1ccccc1 the results were SENP8 block-1 inactive, SENP8 block-2 inactive, SENP1 FRET inh inactive, Platelet DG rel inactive, SENP7 inh inactive and SENP6 inh inactive.
`CC1=C(N2CC2)C(=O)C(CO)=C(N2CC2)C1=O` gave SENP8 block-1 63.1 and SENP1 FRET inh inactive.
CC(C)CCOC(=O)c1c(N)n(CC2CCCO2)c2nc3ccccc3nc12 (stereo not given) was read as SENP8 block-1 inactive, SENP8 block-2 inactive, SENP1 FRET inh inactive, Platelet DG rel inactive, SENP7 inh inactive and SENP6 inh inactive.
CC(C)CCn1c(=O)c(C(=O)NCc2ccc3c(c2)OCO3)c(O)c2ccccc21 was read as SENP8 block-1 inactive, SENP8 block-2 inactive, SENP1 FRET inh inactive, Platelet DG rel inactive, SENP7 inh inactive and SENP6 inh inactive.
For O=[N+]([O-])c1ccc(NC2CCCC2)c2ccncc12 the results were SENP8 block-1 47.1, SENP8 block-2 inactive, SENP1 FRET inh inactive, Platelet DG rel inactive, SENP7 inh inactive and SENP6 inh inactive.
Screening COc1cc2[nH]c(=O)n(-c3ccccc3)c(=O)c2cc1OC returned SENP8 block-1 inactive, SENP8 block-2 inactive, SENP1 FRET inh inactive, Platelet DG rel inactive, SENP7 inh inactive and SENP6 inh inactive.
Screening O=C1NCN(c2ccccc2)C12CCN(C(c1cccs1)c1nnnn1C1CCCC1)CC2 (stereo not given) returned SENP8 block-1 inactive and SENP1 FRET inh inactive.
CCCNC(=O)c1c(N)n(CC2CCCO2)c2nc3ccccc3nc12 (stereo not given) was read as SENP8 block-1 inactive, SENP8 block-2 93.6, SENP1 FRET inh inactive, Platelet DG rel inactive, SENP7 inh 79.1, SENP6 inh 94.4, SENP8 conf inactive, SENP6 confirm 56.1, SENP7 conf inactive, Casp3 select inactive and SENP luc ctr inactive.
Screening O=c1[nH]c(=S)[nH]c(O)c1N=Nc1ccc(SC(F)F)cc1 returned SENP8 block-1 inactive, SENP8 block-2 90.7, SENP1 FRET inh inactive, Platelet DG rel inactive, SENP7 inh 83.2, SENP6 inh 100.2, SENP8 conf 81.3, SENP6 confirm 94.6, SENP7 conf 89.4, Casp3 select 94.6 and SENP luc ctr 61.8.
Nc1c(C(=O)NCCCc2ccccc2)c2nc3ccccc3nc2n1Cc1cccs1 was read as SENP8 block-1 inactive, SENP8 block-2 inactive, SENP1 FRET inh inactive, Platelet DG rel inactive, SENP7 inh inactive, SENP6 inh 60.3, SENP8 conf inactive, SENP6 confirm inactive, SENP7 conf inactive, Casp3 select inactive and SENP luc ctr inactive.
`CCC1(NS(=O)(=O)c2ccc(N)cc2)C(=O)N(C)C(=O)N(C)C1=O` gave SENP8 block-1 inactive and SENP1 FRET inh inactive.
Screening COC1C(C)OC(OC2CC(C)(O)Cc3cc4c(c(O)c32)C(=O)c2c(O)cc3c(c2C4=O)OC2OC3(C)C(O)C(N(C)C)C2O)C(OC)C1(C)OC (stereo not given) returned SENP8 block-1 41.0 and SENP1 FRET inh inactive.
CCCOC(=O)c1c(N)n(Cc2cccs2)c2nc3ccccc3nc12 was read as SENP8 block-1 inactive, SENP8 block-2 inactive, SENP1 FRET inh inactive, Platelet DG rel inactive, SENP7 inh inactive and SENP6 inh inactive.
`COCCCn1c(N)c(C(=O)NCCC(C)C)c2nc3ccccc3nc21` gave SENP8 block-1 inactive, SENP8 block-2 76.7, SENP1 FRET inh inactive, Platelet DG rel inactive, SENP7 inh 63.5, SENP6 inh 80.7, SENP8 conf inactive, SENP6 confirm inactive, SENP7 conf inactive, Casp3 select inactive and SENP luc ctr inactive.
